Compound activity from PubChem BioAssay.
Hits are enriched below; roughly 3.5% of the tested compounds scored in any of these assays.
MrgX1 antag: antagonists of human MrgX1 receptor, primary screen, HEK293 cells, Fluo-4 calcium flux. Mas-related G-protein coupled receptor member X1 (Homo sapiens), Q96LB2. BAM8-22 antagonism; stronger effect = lower value. B-score at 10 µM. 1.3% of 310,000 active. AID 588676, 2011;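 active = calcium-response B-score plate-corrected more than 3 library SD below zero, starting fluorescence within 5 deviations, no agonist response on first addition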;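 note: peak minus trough fluorescence over baseline after final BAM8-22 challenge near maximal dose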
Target sequence (Q96LB2 whole entry, looked up): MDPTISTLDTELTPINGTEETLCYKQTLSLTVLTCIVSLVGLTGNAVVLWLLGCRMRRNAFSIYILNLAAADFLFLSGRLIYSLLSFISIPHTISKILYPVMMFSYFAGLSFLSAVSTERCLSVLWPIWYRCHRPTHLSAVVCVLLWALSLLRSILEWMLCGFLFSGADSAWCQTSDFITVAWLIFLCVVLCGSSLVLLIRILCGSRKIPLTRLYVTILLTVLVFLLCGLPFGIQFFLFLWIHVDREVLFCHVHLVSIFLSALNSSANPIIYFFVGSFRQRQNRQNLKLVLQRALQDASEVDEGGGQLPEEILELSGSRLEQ
RGS4 inh: RGS4 inhibitors, primary screen, cell-based, HEK293 M3R inducible RGS4, calcium flux; AID 463165, 2010; Regulator of G-protein signaling 4 (Homo sapiens), P49798; B-score at 10 µM; 0.45% of 310,000 active; Fluo-4 calcium flux; stronger effect = higher value; triggered by carbachol at its EC20;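 active = B-score, a plate-corrected calcium signal, over three deviations above library mean, with baseline fluorescence within five deviations of library mean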;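 note: RGS4 expression induced by doxycycline in cells with stable M3 receptor; B-score is computed from the integrated fluorescence ratio over baseline after carbachol; higher B-score means a larger calcium signal and so more RGS4 inhibition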
Target sequence (P49798 whole entry, looked up): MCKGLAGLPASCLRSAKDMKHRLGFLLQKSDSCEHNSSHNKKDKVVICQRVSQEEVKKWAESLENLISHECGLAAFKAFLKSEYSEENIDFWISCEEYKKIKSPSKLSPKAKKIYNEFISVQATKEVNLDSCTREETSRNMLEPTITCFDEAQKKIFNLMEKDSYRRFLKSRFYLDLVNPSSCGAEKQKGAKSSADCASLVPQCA
MrgX1 PAM: positive allosteric modulators of MrgX1, primary screen, HEK293 cells, Fluo-4 calcium flux; B-score at 10 µM; 0.63% of 310,000 active; FDSS; stronger effect = higher value; Mas-related G-protein coupled receptor member X1 (Homo sapiens), Q96LB2;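 active = plate-corrected calcium response at least 3 library SD above typical, normal starting fluorescence, not activating the receptor alone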;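 note: compound read alongside a low EC10 to EC30 dose of BAM8-22 agonist; peak minus trough fluorescence over baseline measured at the second addition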
MrgX1 ag: agonists of human MrgX1 receptor, primary screen, HEK293 cells, Fluo-4 calcium flux; Mas-related G-protein coupled receptor member X1 (Homo sapiens), Q96LB2; Fluo-4 calcium fluorescence, agonist mode; stronger effect = higher value; B-score at 10 µM; 0.44% of 310,000 active;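 active = calcium response B-score plate-corrected fluorescence ratio at least 3 library SD, with starting fluorescence B-score inside 5 SD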
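Assay system: MrgX1-expressing HEK293 cells / Amount: fifteen thousand cells per well / Doses: test compound in the initial addition of three / Timing: cells plated overnight, dye loaded 0.5 h 37 °C, 0.5 h room temperature / Technique: kinetic calcium dye fluorescence, Fluo-4 NW / Control set: positive and negative controls per plate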
RGS4 pot: RGS4 potentiators or activators, primary screen, cell-based, HEK293 M3R inducible RGS4, calcium flux; carbachol calcium flux Fluo4; stronger effect = lower value; B-score at 10 µM; 0.92% of 310,000 active;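 active = B-score of the integrated calcium signal more than 4 SD below the library mean, with starting fluorescence not abnormally high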;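 note: negative B-score means reduced calcium response which marks RGS4 activation or potentiation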
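System: HEK293 FlpIn-TREx cells, stable M3R, doxycycline-inducible RGS4. Timing: overnight RGS4 induction, 30 min dye load 37 °C, 20 min compound RT. Also added: carbachol, ECmax concentration. Measured by: Fluo4 fluorescence kinetic imaging of calcium. Evaluation: integrated calcium ratio converted to B score.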
RGS4 activ val: reduced carbachol calcium response, RGS4-induced M3R cells, confirmation, RGS4 activator project, cell-based, HEK293 M3R/RGS4 inducible, calcium flux, duplicate | inhibition, % at 10 µM | AID 602282, 2012 | shares compounds with RGS4 pot | carbachol calcium flux Fluo4 | 89% of 1,100 active;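 active = inhibition above 3 SD of the buffer control wells, cut at about 41% in these data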;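 note: signal is the integrated peak-minus-minimum Fluo4 fluorescence over baseline ratio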
RGS4 act ctr: RGS4 activator counter-screen hit in non-induced cells. shares compounds with RGS4 pot. HEK293 M3R non-induced RGS4, Fluo4 calcium flux; after carbachol challenge at its EC90. inhibition, % at 10 µM. 82% of 1,100 active. AID 602283;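 active = inhibition exceeding 3 SD of buffer-only control wells, cut at about 26% in these data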;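 note: percent drop in integrated peak-minus-baseline over baseline Fluo4 ratio after carbachol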
* hit, by the source's call; i = inactive; . = no result shown.

SMILES | MrgX1 antag | RGS4 inh | MrgX1 PAM | MrgX1 ag | RGS4 pot | RGS4 activ val | RGS4 act ctr
O=C(COc1ccccc1)Nc1sc2c(c1C(=O)NCc1cccnc1)CCCC2 | i | i | i | i | i | . | .
CCOC(=O)c1cnc2ccc(OCC)cc2c1N1CCN(c2ccccc2OC)CC1 | i | i | i | i | -9.1* | 93.0* | 92.8*
CCOc1ccc2oc(C(=O)N3CCN(c4ccccc4OCC)CC3)c(C)c2c1 | i | i | i | i | -10.3* | 91.5* | 78.8*
Cc1ccc(S(=O)(=O)CCc2nc3ccccc3[nH]2)cc1 | i | i | i | i | i | . | .
COC(=O)c1cc2occc2n1Cc1nc(-c2cccc(Cl)c2)oc1C | i | i | i | i | -8.88* | 94.0* | 82.8*
Cc1[nH]c2ccccc2c1C(=O)C(=O)NCCCc1ccccc1 | i | i | i | i | i | . | .
COc1cccc(C2C3=C(CC(C)(C)CC3=O)Nc3cc(OC)c(OC)cc32)c1 (centres undefined) | i | i | i | i | i | . | .
COc1ccc(Nc2nc(NCC3CCCO3)c3ccccc3n2)c(OC)c1 (centres undefined) | i | i | i | i | -7.72* | 38.5* | 83.8*
CCOc1ccc(N=c2scc(-c3ccccc3)n2CCO)cc1 | i | i | i | i | i | . | .
CCc1ccc(OCC(=O)N2CCN=C2c2ccccc2)cc1 | i | i | i | i | -8.56* | 0.0 | 0.0
Cc1[nH]c2ccccc2c1Cc1n[nH]c(=S)n1C | i | i | i | i | -8.19* | 0.0 | 0.0
O=C(O)c1c2c(nc3ccccc13)/C(=C/c1ccccc1[N+](=O)[O-])CCC2 | i | i | i | i | i | . | .
O=C(O)c1ccc(N/N=C/c2ccc(OC(=O)c3ccccc3Cl)cc2)cc1 | i | i | i | i | -14.1* | 0.0 | 0.0
COc1ccc(NC(=O)c2cccc(S(=O)(=O)N(C)c3ccccc3)c2)cn1 | i | i | i | i | i | . | .
CCCCC(=O)NC(=S)Nc1cccc(NC(=O)CC)c1 | i | i | i | i | i | . | .
COc1ccc(Cn2c3ccc(OC)cc3c3nc4ccccc4nc32)cc1 | i | i | i | i | i | . | .
O=C(NC(=S)Nc1ccc(CN2CCOCC2)cc1)c1ccc(-c2cccc(Cl)c2)o1 | i | i | i | i | -9.92* | 93.5* | 91.3*
CCn1cnc2c1c(=O)n(Cc1cccc([N+](=O)[O-])c1)c(=O)n2Cc1ccccc1 | i | i | i | i | i | . | .
Cc1ccc(C)c(OCc2cc(C(=O)N3CCc4sccc4C3)no2)c1 | i | i | i | i | i | . | .
CCOc1ccc(S(=O)(=O)n2cnc3cc(C)c(C)cc32)cc1 | i | i | i | i | -9.87* | 93.5* | 95.3*
CC(C)CC1CCCCC1OC(=O)C[N+]1(C)CCCCC1 (centres undefined) | i | i | i | i | -10.8* | 92.0* | 86.8*
CN(CC(=O)Nc1ccc(C#N)cc1)Cc1ccc(Cl)c(Cl)c1 | i | i | i | i | -8.65* | 91.5* | 95.3*
CC1CCN(S(=O)(=O)c2ccc3c(ccn3CCC(=O)NC(C)C)c2)CC1 | i | i | i | i | -7.88* | 0.0 | 0.0
Nc1ncc(-c2ccccc2)c(-c2ccc(O)cc2O)n1 | i | i | i | i | i | . | .
CC1=NN(c2ccccc2)C(=O)/C1=C/c1ccc(Cl)cc1 | i | i | i | i | i | . | .
SMILES | MrgX1 antag | RGS4 inh | MrgX1 PAM | MrgX1 ag | RGS4 pot | RGS4 activ val | RGS4 act ctr
CC(C)CCN1C(=O)c2cccc3c(N)ccc(c23)C1=O | i | i | i | i | -7.75* | 99.0* | 95.3*
Cc1scc(-c2n[nH]c(=S)n2Cc2ccccc2)c1C | i | i | i | i | -7.62* | 73.5* | 83.8*
COc1cccc(Cc2n[nH]c(=S)n2Cc2ccco2)c1 | i | i | i | i | -10* | 60.5* | 83.8*
O=C(NN1C(=O)C2C3C=CC(C4CC34)C2C1=O)c1cccc(Cl)c1 (centres undefined) | i | i | i | i | i | . | .
CN1CCC(C2(O)c3ccccc3CCc3ccccc32)CC1 | i | i | i | i | -9.99* | 62.0* | 83.8*
COc1cccc(C(=O)NCC2CCN(c3ccc(S(=O)(=O)N4CCOCC4)cc3)CC2)c1 | i | i | i | i | -8.61* | 91.5* | 58.3*
CN1CCCC(CC2Oc3ccccc3Sc3ccccc32)C1 (centres undefined) | i | i | i | i | -9.11* | 93.0* | 91.8*
CC(C)Cc1nnc(NC(=O)c2cc3c(s2)CCC3)s1 | i | i | i | i | i | . | .
CCCN(CC(=O)Nc1ccccc1C)C(=O)C1CCN(c2ncnc3sc(C)c(C)c23)CC1 | i | i | i | i | -8.71* | 63.5* | 27.3*
O=C(CN(C1CCCCC1)S(=O)(=O)c1ccccc1)N1CCCC1 | i | i | i | i | i | . | .
COc1cc(C)ccc1NC(=O)Cc1csc(NC(=O)Nc2ccccc2OC)n1 | i | i | i | i | -10.1* | 94.0* | 90.8*
O=C(c1cc(-c2ccccc2Cl)nc2ccccc12)N1CCC1 | i | i | i | i | i | . | .
Cc1nc(N2CCN(c3ccccn3)CC2)c2c(C)c(C(=O)Nc3ccccc3F)sc2n1 | i | i | i | i | -7.82* | 93.5* | 58.8*
O=C(NC(=O)c1ccccc1F)Nc1nc(-c2cccs2)cc(C(F)(F)F)n1 | i | i | i | i | i | . | .
CCN(CC)CCn1c(SCC(=O)Nc2cccc(OC)c2)nc2c(sc3ccccc32)c1=O | i | i | i | i | i | . | .
O=C1Nc2ccccc2C1=Nc1cccc([N+](=O)[O-])c1 | i | i | i | i | i | . | .
COc1ccc(N(CC(=O)NCCSc2ccc(C)cc2)S(=O)(=O)c2ccccc2)c(OC)c1 | i | i | i | i | -12.3* | 73.0* | 0.0
